Among the data in ChEMBL document CHEMBL1137526, “The design and synthesis of N-1-alkylated-5-aminoarylalkylsubstituted-6-methyluracils as potential non-nucleoside HIV-1 RT inhibitors” (Bioorg Med Chem, 2007) are Activity and IC50 values, retold here.

The target of experiment [1] is Human immunodeficiency virus type 1 reverse transcriptase (Human immunodeficiency virus 1) (UniProt Q72547). Put plainly: Inhibition of HIV1 reverse transcriptase upto 100 uM by ELISA. In short, it runs like this: (§1)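 Recombinant HIV-1 RT, non-radioactive ELISA. Oligo(dT) attached through its 5'-phosphate to the plate acts as primer on a poly(A) template (10 µg/ml). Read-out by streptavidin-alkaline phosphatase with PNPP.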

For experiment [2], the target named is Human immunodeficiency virus type 1 reverse transcriptase (Human immunodeficiency virus 1, UniProt Q72547). Put plainly: Inhibition of HIV1 reverse transcriptase by ELISA. The method in brief:
as §1

Calls of active or inactive are those of the source. The rule behind the calls is not given here.

Turning to `CCOCn1c(C)c(CN(C)c2ccccc2)c(=O)[nH]c1=O`, in experiment [1], the result was inactive.
Consider `CCOCn1c(C)c(CNc2cccc([N+](=O)[O-])c2)c(=O)[nH]c1=O`, for which the outcome in experiment [1] was inactive.
In the case of `Cc1c(CNc2ccccc2[N+](=O)[O-])c(=O)[nH]c(=O)n1COCc1ccccc1`, the outcome in experiment [1] was inactive.
The same measure, in the same setting: the entry for `CCOCn1c(C)c(CNc2cccc3ccccc23)c(=O)[nH]c1=O` is “inactive”.
The IC50 is the midpoint of a concentration-inhibition curve. The low end stands for greater potency, the high end for weaker potency. Take `CCOCn1c(C)c(CNc2cc(Cl)c(Cl)cc2Cl)c(=O)[nH]c1=O`: the IC50 in experiment [2] came out at 0.82 µM. This counts as sub-micromolar.
As for `CCOCn1c(C)c(CNc2ccc([N+](=O)[O-])cc2)c(=O)[nH]c1=O`, in experiment [1], the outcome was inactive.
The same measure, in the same setting: under `CCOCn1c(C)c(CNC2CCCCC2)c(=O)[nH]c1=O` stands “inactive”.
Still for that read-out and setting: under `CCOCn1c(C)c(CNc2c(Cl)cc(Cl)cc2Cl)c(=O)[nH]c1=O` stands “inactive”.
With `Cc1c(CNC2CCCCC2)c(=O)[nH]c(=O)n1COCc1ccccc1`, in experiment [2], the half-maximal inhibitory concentration (IC50) turned out to be 5.09 µM.
As to `CCOCn1c(C)c(CNc2ccccc2[N+](=O)[O-])c(=O)[nH]c1=O`, the IC50 in experiment [2] was greater than 100 µM.
As for `Cc1ccc(NCc2c(C)n(COCc3ccccc3)c(=O)[nH]c2=O)cc1`, the IC50 in experiment [2] was determined as 13.8 µM.
Still for that read-out and setting: under `CCOCn1c(C)c(CNc2cc(C)ccc2C)c(=O)[nH]c1=O` stands 26.2 µM.
As for `Cc1c(CNc2ccc([N+](=O)[O-])cc2)c(=O)[nH]c(=O)n1COCc1ccccc1`, in experiment [1], the outcome was inactive.
Same read-out and setting: under `CCOCn1c(C)c(CNc2c(C)cccc2C)c(=O)[nH]c1=O` stands “inactive”; under `CCOCn1c(C)c(CNc2ccc(C)cc2)c(=O)[nH]c1=O`, “inactive”; under `CCOCn1c(C)c(CNc2ncccn2)c(=O)[nH]c1=O`, “inactive”.
In experiment [2], `Cc1c(CN(C)c2ccccc2)c(=O)[nH]c(=O)n1COCc1ccccc1` registered an IC50 of 3.49 µM.
Take `Cc1c(CNc2c(Cl)cc(Cl)cc2Cl)c(=O)[nH]c(=O)n1COCc1ccccc1`: in experiment [1], the result was inactive.
The compound `Cc1c(CNc2cc(Cl)c(Cl)cc2Cl)c(=O)[nH]c(=O)n1COCc1ccccc1` registered an IC50 in experiment [2] greater than 100 µM.
For the compound `Cc1c(CNc2cccc([N+](=O)[O-])c2)c(=O)[nH]c(=O)n1COCc1ccccc1`, the result in experiment [1] was inactive.
Consider `CCOCn1c(C)c(CNc2ccccn2)c(=O)[nH]c1=O`, for which the IC50 in experiment [2] turned out to be 54.7 µM.
